Test [1] is described as follows: Cytotoxicity against human Molt4/C8 cells after 2 days. It counts as functional, cell-based. Particulars: MOLT-4, 48 h.
For test [2], the system named is CCRF-CEM. Kind of test: Cytotoxicity against human CEM cells after 2 days. To be noted: for IC50: Homo sapiens, CCRF-CEM, 48 h. Format: functional, cell-based.
Test [3] concerns L1210. Kind of test: Cytotoxicity against mouse L1210 cells after 2 days. It counts as functional, cell-based. To be noted: L1210, 48 h. The method in brief:
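L1210 cells at 300,000–500,000 cells/mL were added to an equal volume of diluted compound. After 2 days at 37 °C, cells were counted with a Coulter counter. IC50 is the concentration that inhibits proliferation by 50%.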

Test [4] concerns Mammalian orthoreovirus 1. Nature of the test: Antiviral activity against Reovirus 1 infected in african green monkey Vero cells assessed as inhibition of virus induced cytopathic effect. It counts as functional, organism-based. The method in brief: (§1)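 Confluent monolayers in 96-well plates were infected with 100 CCID50 of virus, with 1 h adsorption before residual virus was removed. Cultures were then kept with test compound at 200, 40 or 8 μM. Cytopathic effect was scored once it was complete in untreated infected controls.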
(Damage to the host cells serves as the signal in cytopathic effect assays.)

The subject of test [5] is Influenza A virus. Kind of test: Antiviral activity against influenza A H3N2 virus infected in […] cells assessed as inhibition of virus induced cytopathic effect. It counts as functional, organism-based.
Test [6] has as its system Feline coronavirus. Nature of the test: Antiviral activity against Feline coronavirus infected in CRFK cells assessed as inhibition of virus induced cytopathic effect. It counts as functional, organism-based. The gist of the method:
as §1

For test [7], the system named is Vaccinia virus. Kind of test: Antiviral activity against Vaccinia virus infected in human HEL cells assessed as inhibition of virus induced cytopathic effect. Particulars: Orthopoxvirus vaccinia. It counts as functional, organism-based.
Test [8] has as its system Human respirovirus 3. Kind of test: Antiviral activity against Parainfluenza virus 3 infected in african green monkey Vero cells assessed as inhibition of virus induced cytopathic effect. It counts as functional, organism-based. The gist of the method:
as §1

Test [9] relates to Human alphaherpesvirus 1. Kind of test: Antiviral activity against HSV1 KOS infected in human HEL cells assessed as inhibition of virus induced cytopathic effect. Format: functional, organism-based. The method in brief: as §1
For test [10], the system named is Influenza B virus. Nature of the test: Antiviral activity against influenza B virus infected in MDCK cells assessed as inhibition of virus induced cytopathic effect. Format: functional, organism-based.
For test [11], the system named is Vesicular stomatitis virus. Nature of the test: Antiviral activity against VSV infected in human HEL cells assessed as inhibition of virus induced cytopathic effect. It counts as functional, organism-based.
Test [12] concerns Human alphaherpesvirus 2. Nature of the test: Antiviral activity against HSV2 G infected in human HEL cells assessed as inhibition of virus induced cytopathic effect. It counts as functional, organism-based. Particulars: strain G. The gist of the method:
as §1

The subject of test [13] is Influenza A virus. Nature of the test: Antiviral activity against influenza A H1N1 virus infected in […] cells assessed as inhibition of virus induced cytopathic effect. Format: functional, organism-based.
The subject of test [14] is Punta Toro virus. Nature of the test: Antiviral activity against Punta Toro virus infected in african green monkey Vero cells assessed as inhibition of virus induced cytopathic effect. Format: functional, organism-based. The gist of the method: as §1
The test system of test [15] is Sindbis virus. Kind of test: Antiviral activity against Sindbis virus infected in african green monkey Vero cells assessed as inhibition of virus induced cytopathic effect. It counts as functional, organism-based. The gist of the method: as §1

Active and inactive are the calls of the source. The calls are words filed in the database; no cut-off is given here.

As usually defined, the IC50 is the point on the concentration scale where inhibition reaches its midpoint. As a reminder, the EC50 is the concentration at which the effect is half-maximal.

As to `CCOC(=O)c1c[nH]c(=O)n([C@@H]2O[C@H](CO)[C@@H](O)[C@@H]2O)c1=O`, the 50% inhibitory concentration (IC50) in test [1], in test [2] and in [3] was more than 500 µM in each case.

Turning to `Nc1ccn([C@@H]2O[C@H](CO)[C@@H](O)[C@@H]2O)c(=O)n1` [CYTARABINE], the IC50 in test [2] and in [3] was 0.024 µM each time.

For the molecule `C/C(N)=C1/C=NC(=O)N([C@@H]2O[C@H](CO)[C@@H](O)[C@@H]2O)C1=O`, the IC50 in [1] was found to be 299 µM; in test [2] it was 217 µM; in test [3] it was 211 µM.

In the case of `CC(C)(C)[Si](C)(C)OC[C@H]1O[C@H]2Oc3nc(=O)c4c(n3[C@H]2[C@@H]1O[Si](C)(C)C(C)(C)C)CCCC4`, the concentration for half-maximal inhibition (IC50) in test [1] came out at 185 µM; in [2] it was 212 µM; in test [3], 229 µM.

Turning to `CN(C)/C=N\C1=N[C@@H]2[C@H](O1)O[C@H](CO[Si](C)(C)C(C)(C)C)[C@H]2O[Si](C)(C)C(C)(C)C`, the IC50 was determined as 226 µM in [1], 215 µM in test [2] and 254 µM in [3].

For `CCOC(=O)c1cnc2n(c1=O)[C@@H]1[C@H](O2)O[C@H](CO)[C@H]1O`, the IC50 in test [1], in test [2] and in test [3] was more than 500 µM throughout.

On to `CC(=O)c1cnc2n(c1=O)[C@@H]1[C@H](O2)O[C@H](CO)[C@H]1O`, for which the half-inhibitory concentration (IC50) in test [1] was determined as 380 µM; in test [2], 254 µM; in test [3], 312 µM.

On to `CC(C)(C)[Si](C)(C)OC[C@H]1O[C@H]2Oc3nc4c(c(=O)n3[C@H]2[C@@H]1O[Si](C)(C)C(C)(C)C)CCCC4`, for which the outcome in test [4], in test [5], in [6], in test [8], in test [9] and in [10] was inactive. Moreover, the result in [11], in [12], in test [13], in test [14] and in test [15] was inactive. The concentration for half-maximal inhibition (IC50) amounted to 129 µM in test [1], 126 µM in [2] and 201 µM in [3]. The EC50 result in test [2] (ccrf-cem) is “Not Active”; in [7], 45 µM.

As to `CC(=O)c1c[nH]c(=O)n([C@@H]2O[C@H](CO)[C@@H](O)[C@@H]2O)c1=O`, the IC50 in test [1], in test [2] and in test [3] was more than 500 µM each time.

With `O=c1[nH]c2c(c(=O)n1[C@@H]1O[C@H](CO)[C@@H](O)[C@@H]1O)CCCC2`, the IC50 in test [1], in test [2] and in test [3] was more than 500 µM in each case.

As for `CN(C)/C=N\C1=N[C@@H]2[C@H](O1)O[C@H](CO)[C@H]2O`, the half-maximal inhibitory concentration (IC50) in test [1], in [2] and in [3] was more than 500 µM each time.

`O=c1c2c(nc3n1[C@@H]1[C@H](O3)O[C@H](CO)[C@H]1O)CCCC2`: the IC50 in test [1], in test [2] and in test [3] was more than 500 µM in each case.

In the case of `O=c1[nH]c(=O)n([C@@H]2O[C@H](CO)[C@@H](O)[C@@H]2O)c2c1CCCC2`, the IC50 in test [1], in [2] and in test [3] was more than 500 µM each time.

`CC(=O)c1cnc2n(c1=O)[C@@H]1[C@H](O2)O[C@H](CO[Si](C)(C)C(C)(C)C)[C@H]1O[Si](C)(C)C(C)(C)C`: the IC50 turned out to be 7.9 µM in [1], 7.5 µM in test [2] and 6 µM in test [3].

For `C/C(N)=C1/C=NC(=O)N([C@@H]2O[C@H](CO[Si](C)(C)C(C)(C)C)[C@@H](O[Si](C)(C)C(C)(C)C)[C@@H]2O)C1=O`, the IC50 was found to be 18 µM in test [1] and 17 µM in [2].

On to `O=c1nc2n(c3c1CCCC3)[C@@H]1[C@H](O2)O[C@H](CO)[C@H]1O`, for which the IC50 in test [1], in test [2] and in test [3] was more than 500 µM each time.

The record behind these values is ChEMBL document CHEMBL1153735, “Synthesis and in vitro cytostatic activity of new beta-D-arabino furan[1',2':4,5]oxazolo- and arabino-pyrimidinone derivatives” (Eur J Med Chem, 2010).
